The record followed here is paper PMC11529722 (Science Advances, 2024).

Series [1] concerns elastase. Put plainly: elastase. The following applies: set for optimal enzyme activity, up to 1 hour.
Series [2] relates to chymotrypsin. Nature of the series: chymotrypsin. The following applies: set for optimal enzyme activity, up to 1 hour.
In series [3] the test system is pronase. Put plainly: pronase. The following applies: set for optimal enzyme activity, up to 1 hour.
The subject of series [4] is pepsin. Put plainly: pepsin in hydrochloric acid solution. As to conditions: 37°C, up to 150 min.
In series [5] the test system is pronase, chymotrypsin, elastase. Put plainly: Enzyme degradation resistance by SDS-PAGE. The format is in vitro ADME. As to conditions: treated separately with pronase, chymotrypsin and elastase for 1 hour, Coomassie Blue.
Series [6] relates to C57BL/6J mice. Nature of the series: Toxicity in C57BL/6J mice: complete blood count. The format is in vivo, mouse. The following applies: C57BL/6J WT mice, 3 mg/kg with respect to peptide, Alzet osmotic pump, 8 weeks. The method in brief:
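Healthy male C57BL/6J mice in three groups (n = 3 to 4 per group) received test compound at 3 mg/kg with respect to peptide, or saline as negative control, via subcutaneously implanted osmotic pump for 8 weeks.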

Series [7] relates to HdhQ111 cells. Nature of the series: Mitochondrial fragmentation assay. The format is cell-based, mouse. The following applies: 3 μM three times for 3 days, anti-Tom20, at least 95 cells per group, n = 3. The essentials: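 HdhQ111 cells dosed at 3 μM three times over 3 days. Fixed in 4% PFA 20 min, permeabilised with 0.1% Triton X-100, blocked with 2% goat serum. Anti-Tom20 (1:4000) overnight at 4°C, Alexa 488 secondary 2 h RT, Hoechst nuclei stain. Confocal imaging; % cells with fragmented mitochondria, ≥95 cells/group, ≥3 independent replicates.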

Series [8] concerns R6/2 mice. Nature of the series: In vivo efficacy in HD R6/2 mice: body weight, survival, behavior. On the set-up: species or system mouse. The method in brief: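 Male hemizygous R6/2 mice (HD exon 1, 100–150 CAG) and WT littermates. Saline, peptide (3 mg kg⁻¹ day⁻¹) or polymer (1.69 mg kg⁻¹ day⁻¹) given by subcutaneous 28-day osmotic pump from 6 weeks; pump replaced after 4 weeks. Weekly tail suspension 20 s, weeks 7–13, clasping scored 0–3. Body weight and survival recorded throughout. 13–32 mice/group for behaviour.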

The target in series [9] is VCP protein (Homo sapiens, UniProt P55072). Nature of the series: BLI. The format is binding. As to conditions: immobilized VCP. The method in brief: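 Anti-His biosensor hydrated, then His-tagged VCP (50 µg/ml in sodium acetate buffer, pH 6.5) immobilized. Test compound (peptide or polymer) dissolved in tris buffer (pH 8.4) and run over a range of concentrations as analyte. KD, on-rate (ka) and off-rate (kd) were measured for each analyte by biolayer interferometry (BLItz).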
VCP protein, sequence (P55072 whole entry, species assumed): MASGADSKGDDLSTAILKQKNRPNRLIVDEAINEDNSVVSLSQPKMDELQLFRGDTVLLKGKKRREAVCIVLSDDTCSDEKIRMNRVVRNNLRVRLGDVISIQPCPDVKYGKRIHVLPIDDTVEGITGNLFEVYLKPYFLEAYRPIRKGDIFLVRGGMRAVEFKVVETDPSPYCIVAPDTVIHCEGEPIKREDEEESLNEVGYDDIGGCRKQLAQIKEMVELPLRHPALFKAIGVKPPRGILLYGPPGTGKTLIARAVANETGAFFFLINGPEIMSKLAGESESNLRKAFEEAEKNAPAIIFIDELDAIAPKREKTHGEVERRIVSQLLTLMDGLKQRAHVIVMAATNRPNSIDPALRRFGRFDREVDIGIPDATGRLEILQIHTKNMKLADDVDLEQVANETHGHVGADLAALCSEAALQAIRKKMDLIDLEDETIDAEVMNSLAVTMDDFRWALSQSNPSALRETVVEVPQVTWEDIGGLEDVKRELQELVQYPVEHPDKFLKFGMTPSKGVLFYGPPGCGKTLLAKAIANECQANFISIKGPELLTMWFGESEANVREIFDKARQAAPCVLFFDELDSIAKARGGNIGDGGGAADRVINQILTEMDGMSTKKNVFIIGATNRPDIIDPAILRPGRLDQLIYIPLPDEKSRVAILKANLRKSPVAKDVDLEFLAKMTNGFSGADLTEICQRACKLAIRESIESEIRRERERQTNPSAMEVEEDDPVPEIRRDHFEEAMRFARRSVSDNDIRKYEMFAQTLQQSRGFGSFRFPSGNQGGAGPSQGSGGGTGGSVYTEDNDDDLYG

Series [10] has as its system C3a in human serum. Nature of the series: C3a complement activation ELISA. As to conditions: human serum 4 hours; P1 at 9.9 and 33 μM (3 and 10 mg/kg); n = 4. The method in brief:
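Test compound incubated in human serum at 1:250 and 1:500 (compound:serum) for 4 h, then diluted. C3a ELISA: 2 h in C3a antibody-coated wells with shaking, 3 washes, biotin primary antibody 1 h, washes, streptavidin 1 h, substrate 30 min, absorbance 450 nm. Cobra venom factor positive control; DPBS vehicle.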

The test system of series [11] is R6/2 mice. Nature of the series: VCP level in striatal mitochondrial fractions of R6/2 mice. In kind it is in vivo, mouse. As to conditions: 13-week-old R6/2 mice, WB, ATPB loading control. The essentials: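 Striatum of 13-week-old pump-dosed mice homogenised in 250 mM sucrose, 20 mM Hepes pH 7.5, 10 mM KCl, 1.5 mM MgCl₂, EDTA/EGTA. Passed 20× through a 25-gauge needle, iced 30 min. Spun 800g 10 min, then supernatant 10,000g 20 min at 4°C; pellet washed and re-spun. Mitochondria lysed in 1% Triton X-100; VCP Western blot, ATPB loading control.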

For series [12], the system named is red blood cells. Put plainly: Hemocompatibility: hemolysis. As to conditions: human red blood cells in PBS, 37°C, 1 hour, absorbance 405 nm, n = 4. The essentials:
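Na citrate-anticoagulated whole human blood spun 500g 5 min. Plasma replaced with 150 mM NaCl; wash repeated twice more; RBCs resuspended in PBS. Compound added 1:20 (v/v) to RBC suspension, 37°C 1 h, n = 4. Spun 500g 5 min; supernatant transferred for reading. 20% Triton X-100 positive control; PBS vehicle.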

Series [13] has as its system C57BL/6J mice. Nature of the series: Toxicity in C57BL/6J mice: histopathology scoring. In kind it is in vivo, mouse. The following applies: C57BL/6J WT mice, 3 mg/kg with respect to peptide, Alzet osmotic pump, 8 weeks, blinded pathologist. The method in brief: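 Male C57BL/6J mice, three groups of n = 3–4. Saline, peptide or polymer (3 mg/kg with respect to peptide) given by subcutaneous osmotic pump for 8 weeks.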

The target in series [14] is pepsin (Sus scrofa, UniProt P00791). Nature of the series: Enzymatic degradation assay with pepsin by HPLC. The format is in vitro ADME. As to conditions: pepsin 0.1 μM, pH 2, peptide 200 μM, 37°C, up to 150 min, analytical HPLC.
pepsin (Sus scrofa, UniProt P00791), sequence (P00791 60-385): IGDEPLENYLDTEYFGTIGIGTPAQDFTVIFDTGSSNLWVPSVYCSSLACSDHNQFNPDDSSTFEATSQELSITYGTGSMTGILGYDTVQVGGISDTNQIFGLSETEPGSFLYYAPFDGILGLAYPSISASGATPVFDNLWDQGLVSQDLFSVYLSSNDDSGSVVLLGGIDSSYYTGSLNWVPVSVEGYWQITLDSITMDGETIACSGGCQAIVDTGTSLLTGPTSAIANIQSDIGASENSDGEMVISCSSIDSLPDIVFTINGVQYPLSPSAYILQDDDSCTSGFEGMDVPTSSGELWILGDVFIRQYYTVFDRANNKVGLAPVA
For series [15], the system named is R6/2 mice. Put plainly: Neuropathology in striatum of R6/2 mice. The format is in vivo, mouse. The following applies: 13-week-old R6/2 mice.

HVLVMSATRR: the not cleaved entry in series [1] is reported as “maintained molecular weight after 1 hour”; in [2], “maintained molecular weight after 1 hour”; in series [3], “maintained molecular weight after 1 hour”; in series [4], “no cleavage observed for up to 150 min”.
A word on the koff: it is the first-order rate constant of dissociation. Take HVLVMSATRR [P1]: the “molecular weight after enzyme treatment (gel electrophoresis)” value in [5] was “maintained molecular weight”. Moreover, the “complete blood count and blood chemistry profile vs saline” value in [6] is “no significant deviation of any markers”. Further, the “mitochondrial fragmentation vs vehicle” value in series [7] is “marked reduction in the number of fragmented mitochondria”. In addition, the “effects of treatment on WT mice” value in series [8] (WT littermates, P1 1.69 mg kg^−1 day^−1, 6 to 13 weeks of age) is reported as “no significant effects on motor activity, body weight, or neuropathology”. Besides, the “body weight vs R6/2 saline control” value in [8] (male R6/2 mice, 3 mg kg^−1 day^−1 per peptide (P1 1.69 mg kg^−1 day^−1), Alzet pump, 6 to 13 weeks of age) is recorded as “significantly inhibiting weight loss”. In addition, the “survival vs R6/2 saline control” value in [8] (male R6/2 mice, 3 mg kg^−1 day^−1 per peptide, Alzet pump, 6 to 13 weeks of age) is reported as “extended survival”. For the same sequence, the “clasping times compared to HV3-TAT-treated mice” value in series [8] (male R6/2 mice, tail suspension test) was “shorter clasping times”. Moreover, the hindlimb clasping behavior result in series [8] (male R6/2 mice, tail suspension test weekly, 3 mg kg^−1 day^−1 per peptide, Alzet pump) was “attenuated the clasping behavior”. The “fold decrease in dissociation constant compared to the HV3-TAT peptide” value in [9] is reported as 150 fold. Further, the “koff” value in [9] (dissociation rate constant) is 2.5e-05 s⁻¹. In addition, the “C3a complement activation compared to vehicle” value in series [10] is given as “did not show a statistically significant difference in activity”. For the same sequence, in series [11], the “VCP level on striatal mitochondria” value is “blocks aberrant VCP mitochondrial translocation”. The “hemolytic activity compared to vehicle control” value in series [12] is “nonsignificant”. In series [13], the “organ pathology vs saline control group” value was “no significant differences in pathology”. In addition, the cleavage by pepsin entry in series [14] is “no cleavage observed”. Further, the “striatal BDNF level compared to the HV3-TAT treatment group” value in series [15] (Western blot) is “significantly higher level of BDNF”. The “mtHtt aggregates in striatum vs saline-treated R6/2 mice” value in series [15] (anti-Htt EM48 staining, n = 6) is listed as “reduced number of mtHtt aggregates”. Moreover, in series [15] (n = 6), the “DARPP-32 immunohistochemical staining in striatum” value is on record as “Enhanced levels of DARPP-32”.
